Bioassay records as filed in PubChem BioAssay.
ATG4B inhibitor = ATG4B (human) cysteine protease inhibition; Q9Y4P1; ATG4B cleavage of LC3-PLA2, NBD-HPC fluorescence, 1 h; inhibition, % at 8.33 µM; actives 0.51% (n = 340,000); AID 504462; in the data active = inhibition above about 40%
Target sequence (Q9Y4P1 whole entry, looked up): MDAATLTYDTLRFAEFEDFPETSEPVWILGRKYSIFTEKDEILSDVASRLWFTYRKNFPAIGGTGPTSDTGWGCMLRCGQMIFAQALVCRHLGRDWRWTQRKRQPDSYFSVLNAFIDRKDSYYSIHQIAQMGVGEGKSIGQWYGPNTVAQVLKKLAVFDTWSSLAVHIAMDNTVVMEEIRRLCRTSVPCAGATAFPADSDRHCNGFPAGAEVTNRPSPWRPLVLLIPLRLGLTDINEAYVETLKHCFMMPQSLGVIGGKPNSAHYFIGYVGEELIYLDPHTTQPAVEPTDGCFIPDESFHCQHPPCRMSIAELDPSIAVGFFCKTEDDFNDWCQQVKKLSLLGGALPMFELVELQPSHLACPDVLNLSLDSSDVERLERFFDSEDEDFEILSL
Calb FLC = affects C. albicans growth with fluconazole; C. albicans CaCi-2 (fluconazole-resistant clinical isolate) + fluconazole, Alamar Blue growth, 48 h; growth inhibition, % (concentration not given with the values); actives 0.57% (n = 300,000); AID 1979;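 active = growth inhibition above about 58% in most replicates, limit read from the data, passing the limit was not always enough; inconclusive = exactly half the replicates above a set limit; inactive = most replicates below a set limit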;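 also: all wells also contain fluconazole at 8 µg/ml as a sub-toxic cotreatment; 0% = median of DMSO wells and 100% = median of geldanamycin control wells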
ALR H2O2 inh = blocks human ALR sulfhydryl oxidase activity; actives 3.8% (n = 290,000); inhibition, % (no concentration beside the values); P55789; purified ALR, DTT oxidation, H2O2 HRP-luminol luminescence;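 active = mean replicate inhibition above about 79%, with every replicate also reaching it, limit read from the data; inconclusive = only one of the two criteria met; inactive = mean below limit and not every replicate reaching it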
NLRP3 yeast inh = blocks the NALP3 inflammasome reconstituted in yeast. Yeast reconstituted NLRP3/ASC/caspase-1, beta-gal luminescence, 24 h. actives 0.39% (n = 330,000). inhibition, % at 10 µM. AID 2825;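 active = inhibition of 50% or more; inactive = inhibition below 50%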;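 also: plate controls were induced DMSO wells for no effect and uninduced yeast grown without galactose for full effect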
UCH37 DUB inh = human UCH37 deubiquitinating enzyme inhibition; AID 588478; inhibition, % (no concentration beside the values); purified proteasome/UCH37, Ub-AMC cleavage fluorescence; actives 0.33% (n = 330,000); Q9Y5K5;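 active = mean inhibition over replicate wells above about 20%, limit read from the data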;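 also: 0% = compound-free wells with enzyme and 100% = wells lacking proteasome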
Target sequence (Q9Y5K5 whole entry, looked up): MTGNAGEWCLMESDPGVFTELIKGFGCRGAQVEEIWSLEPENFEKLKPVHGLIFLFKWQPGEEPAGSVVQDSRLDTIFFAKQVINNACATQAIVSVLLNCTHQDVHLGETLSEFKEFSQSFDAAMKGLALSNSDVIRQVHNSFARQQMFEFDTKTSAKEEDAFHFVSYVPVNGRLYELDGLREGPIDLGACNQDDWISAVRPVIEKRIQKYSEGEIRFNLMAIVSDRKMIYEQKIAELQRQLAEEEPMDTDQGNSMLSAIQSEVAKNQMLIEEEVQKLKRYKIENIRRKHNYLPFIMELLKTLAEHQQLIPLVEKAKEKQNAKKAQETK
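Schedule: 30 min plus 25 min, room temperature / Material: human UCH37 within purified proteasomes / Technique: AMC fluorescence intensity at 355/460 nm / Buffer or medium: pH 7.4 Tris-HCl (50 mM) with ovalbumin, ATP-MgCl2, DTT / Controls: wells without proteasome as full block, compound-free enzyme plus substrate as uninhibited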
NALP1 inh = blocks the NALP1 inflammasome reconstituted in yeast | inhibition, % at 10 µM | S. cerevisiae NALP1/ASC/caspase-1 growth, X-gal OD620, 72 h | actives 0.61% (n = 280,000) | AID 2071; in the data active = inhibition mostly above about 24%, no sharp cut-off; inactive = mostly below about 32%
An asterisk follows results filed as active; i = inactive; u = inconclusive; x = no result shown. The list is not random: actives were taken first. Their share in the collection is about 4.8%.

SMILES	ATG4B inhibitor	Calb FLC	ALR H2O2 inh	NLRP3 yeast inh	UCH37 DUB inh	NALP1 inh
Cc1cc(=O)[nH]c(SCC(=O)Nc2ccc(S(=O)(=O)N3CCCCC3)cc2)n1	1.1	0.3	98.2*	-1.0	7.4	8.9
Cc1ccc(C(=O)NC(=S)NNC(=O)c2cccc([N+](=O)[O-])c2)cc1	-8.4	10.5	98.8*	31.2	5.8	-5.0
Cc1[nH]n(-c2ccccc2)c(=O)c1C=NO	x	x	x	x	2.2	x
O=C(O)c1ccccc1NS(=O)(=O)c1cccc(-n2sc3ccccc3c2=O)c1	12.3	-3.2	98.5*	25.0	3.4	15.3
Cc1ccc(Nc2cc(C)nc(NCc3ccccc3)n2)cc1	24.8	7.7	2.3	18.4	6.4	51.4*
O=C(NN=Cc1ccc(N2CCCCC2)o1)c1ccccc1[N+](=O)[O-]	x	x	x	x	7.0	x
Cc1nc(N2CCN(S(=O)(=O)c3ccccc3)CC2)c2cc(-c3ccccc3)sc2n1	-2.7	-11.7	-4.1	17.8	-15.9	1.2
COc1cccc(C=NNc2nc(Nc3ccccc3)nc(-n3nc(C)cc3C)n2)c1O	x	x	x	x	2.3	x
CCOc1cc(C=NNC(=O)c2cccnc2)ccc1OCC(N)=O	x	x	x	x	7.3	x
CC(=O)Nc1ccc(N2C(=O)CSC2c2ccc(F)cc2)cc1 (centres undefined)	-1.0	7.3	99.0*	0.0	5.1	10.6
O=c1c(Cl)c(O)c2cccc3c4ccccc4n1c23	-18.3	-2.4	99.0*	4.7	i	22.2
Cc1ccc(O)c(C2=NNC(c3ccc(Cl)cc3)C2)c1 (centres undefined)	1.3	78.0*	0.4	3.5	1.7	-6.7
N=C(N)c1ccc(O)cc1	4.9	-8.3	-23.8	27.1	4.2	5.2
O=C(Nc1cccc(C(F)(F)F)c1)Oc1ccc(Cl)c2cccnc12	5.3	37.8	-8.3	x	x	48.2*
COc1ccc(C=C(C(C)=O)C(C)=O)cc1OC	-8.5	5.5	x	41.5	3.3	8.8
CC1=Nc2cccc3cccc(c23)N1C	25.3	-1.0	99.1*	-1.2	9.2	34.3
CCCNC(=O)CS(=O)Cc1nc(-c2ccccc2C)oc1C (centres undefined)	-3.3	-3.1	99.3*	6.1	4.1	-19.7
O=[N+]([O-])c1ccc2c(c1)C(=NO)c1ccccc1-2	x	x	x	x	6.7	x
Cc1c(N=C2SCC(=O)N2N=Cc2ccccc2)c(=O)n(-c2ccccc2)n1C	x	x	x	x	3.7	x
O=C(/C=C/Nc1ccc(F)cc1F)c1cccs1	6.7	-1.5	1.1	27.2	1.0	23.1
O=C(CC(=O)c1ccccc1O)c1cccc(F)c1	-1.8	0.6	-1.3	32.2	5.7	-2.9
COc1cccc(N2CCN(C(=O)CCC(=O)N3CCOc4ccc(C)cc43)CC2)c1	6.0	-4.7	88.8*	22.4	7.3	13.7
O=C(CSc1nnc(-c2ccccn2)o1)Nc1ccccc1Cl	-4.8	-13.0	98.6*	4.6	4.8	11.5
O=c1cc(O)nc(-c2ccc(Cl)cc2)s1	11.4	-8.7	93.5*	11.9	1.6	-7.1
COc1ccccc1-c1oc2ccccc2c1C#CCO	12.5	x	-4.1	-17.8	-0.8	x
SMILES	ATG4B inhibitor	Calb FLC	ALR H2O2 inh	NLRP3 yeast inh	UCH37 DUB inh	NALP1 inh
O=C(COC(=O)c1cc(-c2ccc(Cl)s2)nc2ccccc12)NCc1ccco1	6.9	2.8	91.8*	-1.1	-91.8	0.7
CN(C(=O)CON=Cc1ccc(OC(F)F)cc1)C1CCS(=O)(=O)C1 (centres undefined)	x	x	x	x	4.0	x
CN1CCc2c(sc3nc(SCC(=O)N4CCOCC4)n(-c4ccc(Cl)cc4)c(=O)c23)C1	-7.9	u	98.2*	7.6	-187.4	11.4
NC(=S)NNc1cc(Cl)cc(Cl)c1	-10.3	-2.4	97.5*	24.7	1.9	-14.5
Cc1sc(NN=Cc2cccnc2)nc1-c1ccccc1	x	x	x	x	0.6	x
O=[N+]([O-])c1cccc(N/N=C/c2cccc(O)c2O)c1	0.5	-1.3	99.9*	16.8	x	-4.3
COc1ccc(OCCC(=O)OCC(=O)NCc2ccco2)cc1	-12.3	7.3	-2.8	-4.3	5.4	-18.4
Cc1nnc(C)n1N=Cc1ccc(C(C)C)cc1	x	x	x	x	0.9	x
Nc1oc2ccccc2c1C(=O)Cc1ccccc1O[C@@H]1O[C@H](CO)[C@@H](O)[C@H](O)[C@H]1O	-3.9	-6.3	90.3*	8.2	5.3	x
CC1CCCC(NC(=O)COC(=O)c2ccc([N+](=O)[O-])o2)C1C (centres undefined)	-0.6	x	-14.5	7.1	12.7	x
CCn1c(CN(C)c2ccccc2)nc2ccccc21	2.0	-5.9	98.5*	26.4	1.1	12.1
O=C(COC(=O)c1ccc([N+](=O)[O-])o1)NCc1ccc(F)cc1	1.4	x	-7.4	14.1	24.6*	x
CN(C)c1ccc(C=NNC(=O)c2ccc3c(c2)OCO3)cc1	x	x	x	x	-8.8	x
Cc1csc(NN=Cc2cccnc2)n1	x	x	x	x	10.7	x
CCCCC1(C)OC(=O)C(=Cc2ccc(-c3ccc(Cl)c(C(=O)O)c3)o2)C(=O)O1 (centres undefined)	1.1	5.5	98.1*	-5.8	0.0	23.4
COc1ccc(C=c2sc(=CC(=O)c3ccc(C)cc3)[nH]c2=O)cc1OC	x	x	x	x	1.3	x
Cc1ccccc1-c1nc(CS(=O)CC(=O)NCCN2CCN(Cc3ccccc3)CC2)c(C)o1 (centres undefined)	-11.6	4.5	98.7*	11.7	3.8	16.4
CCOC(=O)C1=C(CC)Nc2ccccc2N=C1NC(=O)Nc1ccc(Cl)c(Cl)c1	61.6*	-3.0	-3.2	9.6	4.1	-0.7
Cc1[nH]n(-c2ccccc2)c(=O)c1C=Nn1c(C)nc2ccccc2c1=O	x	x	x	x	4.5	x
COc1ccc(N=c2sc3ccccc3n2C)cc1	4.4	26.8	98.4*	15.7	1.5	12.7
CC(=O)Nc1ccc(C=NNC(=O)c2cc3cc(C)ccc3nc2C)cc1	x	x	x	x	0.2	x
Cc1oc(-c2ccc(Cl)cc2)nc1CSCC(=O)NC1CCN(Cc2ccccc2)CC1	-3.6	5.4	97.7*	7.6	5.2	6.8
Cc1ccc(C=NNC(=O)c2cccc(S(=O)(=O)Nc3ccccc3Cl)c2)o1	x	x	x	x	4.7	x
COc1ccc(NC(=O)NNC(=O)COc2ccc3cc(Br)ccc3c2)cc1OC	-4.0	-0.3	-19.0	-7.4	2.6	29.9*
CNC[C@H](Cc1ccccc1)NC[C@@H](Cc1cccc2ccccc12)NCCc1ccc(C)cc1	-1.2	110.5*	-41.9	22.9	2.4	18.6
SMILES	ATG4B inhibitor	Calb FLC	ALR H2O2 inh	NLRP3 yeast inh	UCH37 DUB inh	NALP1 inh
COCCCN1C(=O)CSC1=NS(=O)(=O)c1ccccc1	x	x	x	x	1.0	x
CON=C(Cn1ncc(N2CCOCC2)c(Br)c1=O)c1ccc(Cl)cc1	x	x	x	x	2.9	x
CSc1ccc(C=NN2CCN(Cc3ccc(C)cc3C)CC2)cc1	x	x	x	x	0.6	x
Cc1cccc(N2CCN(C(=O)c3ccc4c(c3)NC(=O)C(CSCc3ccc(F)cc3)N4)CC2C)c1 (centres undefined)	x	0.0	97.4*	4.9	x	11.2
COc1cccc(C(=O)NCC(=O)NN=Cc2ccc(OC(=O)c3cccs3)c(OC)c2)c1	x	x	x	x	2.4	x
Cc1ccccc1NC(=O)CSc1nnc(C)c2ccccc12	3.1	-11.8	96.3*	26.9	6.6	24.5
CCOC(=O)N1CCC(NC(=O)CCN2C(=O)C3C4C=CC(C4)C3C2=O)CC1 (centres undefined)	3.4	x	4.6	5.8	-1.1	-18.1
